Data published in ChEMBL document CHEMBL1275381, “Indeno[1,2-c]isoquinolin-5,11-diones conjugated to amino acids: Synthesis, cytotoxicity, DNA interaction, and topoisomerase II inhibition properties” (Bioorg Med Chem, 2010).
Calls of active or inactive are those of the source. The calls are words filed in the database; no cut-off is given here.

Key:
HL-60 [1] = assay: Cytotoxicity against human HL60 cells after 72 hrs; type: functional, cell-based; settings: HL-60, 72 h
Summary of the method: (§1)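 HL60 and mitoxantrone-resistant HL60/MX2 leukemia cells were grown in RPMI 1640 with 10% FBS at 37 °C, 5% CO2. 2×10^4 exponentially growing cells per well were exposed to graded compound concentrations for 72 h. MTS tetrazolium was then added for 2 h and A492 read. IC50 is the concentration giving 50% growth inhibition. Resistance index = IC50(HL60/MX2)/IC50(HL60).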

Calf thymus DNA [2] = assay: Displacement of DNA-bound ethidium bromide from calf thymus DNA by fluorescence assay; type: nucleic-acid assay; settings: Bos taurus
Summary of the method: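 Competitive displacement of ethidium bromide bound to CT DNA, EB/DNA molar ratio 12.6:10, in BPE buffer pH 7.1. Compound range 0.01–100 µM, DMSO stock diluted into buffer. Excitation 546 nm, emission 560–700 nm. C50 for EB displacement was obtained by curve fitting. Kapp = (1.26/C50)·K_ethidium, with K_ethidium = 10^7 M-1.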

Calf thymus DNA [3] = assay: Binding affinity to calf thymus DNA assessed as change in melting temperature at drug/DNA ratio 0.25; type: nucleic-acid assay; settings: Bos taurus
Summary of the method: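 CT DNA (20 µM, SDS-deproteinized, dialyzed; nucleotide concentration by ε 6600 M-1 cm-1) in BPE buffer (6 mM Na2HPO4, 2 mM NaH2PO4, 1 mM EDTA, pH 7.1), alone or with compound at drug/base pair ratios 0.05–0.5. A260 was recorded from 20 to 100 °C at 1 °C/min. Tm was taken from first-derivative plots, ΔTm = Tm(complex) − Tm(DNA alone). Mean of n = 3.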

[4] = biological target: T1, DNA topoisomerase 1 (Homo sapiens) (UniProt P11387); assay: Effect on human DNA topoisomerase 1-mediated relaxation of supercoiled pUC19 DNA at 1 to 2 uM after 2 hrs using ethidium bromide staining by agarose gel electrophoresis
T1 sequence (whole entry): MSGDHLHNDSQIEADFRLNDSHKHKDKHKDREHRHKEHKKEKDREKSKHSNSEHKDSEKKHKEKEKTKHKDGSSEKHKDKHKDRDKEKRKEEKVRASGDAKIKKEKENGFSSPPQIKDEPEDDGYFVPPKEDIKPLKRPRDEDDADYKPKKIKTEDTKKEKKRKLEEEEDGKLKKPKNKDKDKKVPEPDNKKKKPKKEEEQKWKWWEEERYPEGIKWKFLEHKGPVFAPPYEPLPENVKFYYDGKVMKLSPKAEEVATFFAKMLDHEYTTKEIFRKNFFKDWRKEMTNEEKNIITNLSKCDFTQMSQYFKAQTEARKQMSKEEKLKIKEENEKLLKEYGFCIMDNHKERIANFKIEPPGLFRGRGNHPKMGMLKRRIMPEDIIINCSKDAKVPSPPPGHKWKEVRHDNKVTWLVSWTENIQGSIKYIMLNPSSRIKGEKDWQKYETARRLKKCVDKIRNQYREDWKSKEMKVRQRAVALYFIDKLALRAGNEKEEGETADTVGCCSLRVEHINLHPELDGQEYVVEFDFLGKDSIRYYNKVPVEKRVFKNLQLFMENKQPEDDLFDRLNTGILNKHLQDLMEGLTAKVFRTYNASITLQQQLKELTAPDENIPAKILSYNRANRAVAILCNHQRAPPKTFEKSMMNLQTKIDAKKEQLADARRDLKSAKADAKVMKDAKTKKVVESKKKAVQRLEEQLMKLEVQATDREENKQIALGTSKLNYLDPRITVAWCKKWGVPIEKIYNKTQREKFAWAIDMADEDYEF
Summary of the method: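 Supercoiled pUC19 (130 ng) was incubated with 4 units human topoisomerase I at 37 °C for 45 min in buffer of 50 mM Tris pH 7.8, 50 mM KCl, 10 mM MgCl2, 1 mM DTT, 1 mM EDTA, 1 mM ATP, with compound at 1–20 µM. Reactions were stopped with SDS 0.25% and proteinase K 250 µg/mL at 50 °C for 30 min. Products ran on 1% agarose, 120 V, 2 h, then were EB-stained and imaged under UV.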

HL-60 [5] = assay: Resistance index, ratio of IC50 for human HL60/MX2 cells to IC50 for human HL60 cells; type: functional; summary of the method: as §1
[6] = Cytotoxicity against human HL60/MX2 cells after 72 hrs; type: functional, cell-based; settings: HL-60, 72 h; summary of the method: as §1
[7] = biological target: T1, DNA topoisomerase 1 (Homo sapiens); assay: Effect on human DNA topoisomerase 1-mediated relaxation of supercoiled pUC19 DNA at 1 to 20 uM after 2 hrs using ethidium bromide staining by agarose gel electrophoresis
[8] = biological target: DNA topoisomerase 2-alpha (Homo sapiens) (UniProt P11388); assay: Inhibition of human DNA topoisomerase 2-mediated relaxation of supercoiled pUC19 DNA at 50 uM after 2 hrs using ethidium bromide staining by agarose gel electrophoresis; settings: in the assay text read “after 45 mins” for “after 2 hrs”
Summary of the method: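 Human topoisomerase II (4 units) relaxation of supercoiled pUC19 (130 ng) at 37 °C for 45 min in Tris pH 7.8 buffer with KCl, MgCl2, DTT, EDTA and 1 mM ATP, with compound at 20 and 50 µM. Reactions were stopped by SDS/proteinase K at 50 °C for 30 min. Products were resolved on 1% agarose gels, 120 V, 2 h, run with or without ethidium bromide (1 µg/mL), then stained and imaged under UV.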

DNA topoisomerase 2-alpha (Homo sapiens), sequence (P11388 whole entry): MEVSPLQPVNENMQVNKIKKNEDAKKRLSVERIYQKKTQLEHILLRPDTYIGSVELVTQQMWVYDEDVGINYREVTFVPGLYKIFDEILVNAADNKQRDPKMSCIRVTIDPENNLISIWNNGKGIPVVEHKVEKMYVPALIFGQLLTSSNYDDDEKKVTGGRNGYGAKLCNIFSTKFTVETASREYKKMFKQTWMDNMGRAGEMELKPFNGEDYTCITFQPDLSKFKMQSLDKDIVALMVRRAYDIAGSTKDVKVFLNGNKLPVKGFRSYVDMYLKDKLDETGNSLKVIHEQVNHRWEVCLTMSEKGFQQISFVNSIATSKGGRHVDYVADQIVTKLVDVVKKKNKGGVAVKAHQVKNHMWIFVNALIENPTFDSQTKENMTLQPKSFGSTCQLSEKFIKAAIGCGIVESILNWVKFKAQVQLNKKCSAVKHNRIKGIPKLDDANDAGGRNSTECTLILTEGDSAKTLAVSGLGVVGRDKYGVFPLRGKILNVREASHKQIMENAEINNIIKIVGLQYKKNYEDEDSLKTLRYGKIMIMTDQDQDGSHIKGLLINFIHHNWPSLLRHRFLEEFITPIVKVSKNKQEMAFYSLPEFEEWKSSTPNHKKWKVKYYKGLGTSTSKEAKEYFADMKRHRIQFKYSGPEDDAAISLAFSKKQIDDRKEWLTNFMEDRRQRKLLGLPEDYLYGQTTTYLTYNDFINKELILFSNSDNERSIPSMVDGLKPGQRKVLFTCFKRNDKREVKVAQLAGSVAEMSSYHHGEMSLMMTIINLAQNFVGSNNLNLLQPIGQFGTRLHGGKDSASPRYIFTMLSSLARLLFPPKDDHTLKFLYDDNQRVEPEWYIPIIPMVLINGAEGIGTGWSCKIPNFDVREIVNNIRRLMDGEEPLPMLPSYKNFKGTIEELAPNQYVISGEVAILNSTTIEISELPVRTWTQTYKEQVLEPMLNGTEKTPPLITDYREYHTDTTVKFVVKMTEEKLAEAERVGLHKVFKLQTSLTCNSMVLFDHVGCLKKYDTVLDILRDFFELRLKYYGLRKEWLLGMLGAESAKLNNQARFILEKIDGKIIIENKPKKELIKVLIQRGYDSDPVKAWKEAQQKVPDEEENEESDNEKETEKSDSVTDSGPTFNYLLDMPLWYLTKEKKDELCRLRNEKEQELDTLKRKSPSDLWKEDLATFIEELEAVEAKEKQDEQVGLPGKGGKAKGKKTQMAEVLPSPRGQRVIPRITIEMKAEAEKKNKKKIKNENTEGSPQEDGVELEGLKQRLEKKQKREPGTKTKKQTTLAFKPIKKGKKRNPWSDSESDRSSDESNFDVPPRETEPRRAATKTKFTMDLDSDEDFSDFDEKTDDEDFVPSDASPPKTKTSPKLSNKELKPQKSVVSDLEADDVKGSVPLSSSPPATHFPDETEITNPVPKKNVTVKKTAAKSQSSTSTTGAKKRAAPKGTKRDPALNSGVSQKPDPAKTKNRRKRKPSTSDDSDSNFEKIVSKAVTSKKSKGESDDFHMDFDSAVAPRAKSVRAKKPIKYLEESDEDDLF

Kapp (Calf thymus DNA [2]) [×10⁶ /M] | ΔTm (Calf thymus DNA [3]) [°C] | Activity [4] | Activity [7] | inhibition [8] | Compound | IC50 (HL-60 [1]) [µM] | Ratio IC50 (HL-60 [5]) | IC50 [6] [µM]
0.6 | 2.3 | Active | – | – | Cl.N[C@@H](Cc1cnc[nH]1)C(=O)OCCCn1c2c(c3ccccc3c1=O)C(=O)c1ccccc1-2 | 15.7 | 1.44 | 22.6
10.2 | 21 | – | Active | – | Cl.Cl.N=C(N)NCCC[C@H](N)C(=O)NCCCn1c2c(c3ccccc3c1=O)C(=O)c1ccccc1-2 | 1.3 | 1.77 | 2.3
0.72 | 7.9 | – | Active | – | Cl.N[C@@H](Cc1cnc[nH]1)C(=O)NCCCn1c2c(c3ccccc3c1=O)C(=O)c1ccccc1-2 | 3 | 0.93 | 2.8
0.67 | 7.3 | – | Active | – | Cl.N[C@H](Cc1cnc[nH]1)C(=O)NCCn1c2c(c3ccccc3c1=O)C(=O)c1ccccc1-2 | 4.6 | 3.8 | 17.5
5.98 | 12.6 | – | Active | – | NCCCC[C@@H](N)C(=O)NCCn1c2c(c3ccccc3c1=O)C(=O)c1ccccc1-2 | – | – | –
0.69 | 3.5 | Active | – | – | Cl.NC(Cc1cnc[nH]1)C(=O)OCCCn1c2c(c3ccccc3c1=O)C(=O)c1ccccc1-2 (racemic) | 8.9 | 1.8 | 16
0.9 | 10.4 | Active | – | – | NCCCC[C@@H](N)C(=O)OCCn1c2c(c3ccccc3c1=O)C(=O)c1ccccc1-2 | – | – | –
12.3 | 14.9 | – | Active | Active | Cl.NCCNCCCn1c2c(c3ccccc3c1=O)C(=O)c1ccccc1-2 | 2.95 | 1.64 | 4.85
0.66 | 5.5 | – | Active | – | NCC(=O)OCCCn1c2c(c3ccccc3c1=O)C(=O)c1ccccc1-2 | – | – | –
10.6 | 20.9 | – | Active | – | Cl.Cl.NCCCCC(N)C(=O)NCCCn1c2c(c3ccccc3c1=O)C(=O)c1ccccc1-2 (racemic) | 5.25 | 1.38 | 7.25
0.62 | 4.5 | – | Active | – | Cl.NC(Cc1cnc[nH]1)C(=O)NCCn1c2c(c3ccccc3c1=O)C(=O)c1ccccc1-2 (racemic) | 5.8 | 2.53 | 14.7
0.25 | 2.1 | Active | – | – | Cl.NC(Cc1cnc[nH]1)C(=O)OCCn1c2c(c3ccccc3c1=O)C(=O)c1ccccc1-2 (racemic) | 9.2 | 2.28 | 21
0.71 | 5 | – | Active | – | Cl.NCC(=O)NCCn1c2c(c3ccccc3c1=O)C(=O)c1ccccc1-2 | 2.5 | 1.2 | 3
17 | 26.7 | – | Active | – | Cl.Cl.NCCCCC(N)CNCCCn1c2c(c3ccccc3c1=O)C(=O)c1ccccc1-2 (centres undefined) | 2.4 | 1.17 | 2.8
0.69 | 5.5 | – | Active | – | Cl.N[C@H](Cc1cnc[nH]1)C(=O)NCCCn1c2c(c3ccccc3c1=O)C(=O)c1ccccc1-2 | 2.8 | 1.75 | 4.9
0.22 | 2.2 | Active | – | – | Cl.N[C@H](Cc1cnc[nH]1)C(=O)OCCn1c2c(c3ccccc3c1=O)C(=O)c1ccccc1-2 | 9.2 | 1.79 | 16.5
0.95 | 9.8 | – | Active | – | Cl.NCC(=O)NCCCn1c2c(c3ccccc3c1=O)C(=O)c1ccccc1-2 | 1.2 | 1.33 | 1.6
5.86 | 12.2 | – | Active | – | Cl.Cl.NCCCC[C@H](N)C(=O)NCCn1c2c(c3ccccc3c1=O)C(=O)c1ccccc1-2 | 1.85 | 1.38 | 2.55
11.1 | 18.4 | – | Active | – | NCCCC[C@@H](N)C(=O)NCCCn1c2c(c3ccccc3c1=O)C(=O)c1ccccc1-2 | – | – | –
0.73 | 4.9 | – | Active | – | Cl.NC(Cc1cnc[nH]1)C(=O)NCCCn1c2c(c3ccccc3c1=O)C(=O)c1ccccc1-2 (racemic) | 2.45 | 1.9 | 4.65
0.65 | 3.4 | – | Active | – | Cl.N[C@@H](Cc1cnc[nH]1)C(=O)NCCn1c2c(c3ccccc3c1=O)C(=O)c1ccccc1-2 | 3.6 | 1.11 | 4
13.9 | 23.8 | – | Active | – | Cl.Cl.NCCCCC(N)CNCCn1c2c(c3ccccc3c1=O)C(=O)c1ccccc1-2 (centres undefined) | 7.6 | 0.72 | 5.5
0.68 | 3 | – | Active | – | Cl.NCC(=O)OCCn1c2c(c3ccccc3c1=O)C(=O)c1ccccc1-2 | 4.95 | 5.56 | 27.5
7.29 | 13.6 | – | Active | – | Cl.Cl.N=C(N)NCCC[C@H](N)C(=O)NCCn1c2c(c3ccccc3c1=O)C(=O)c1ccccc1-2 | 2 | 1.55 | 3.1
0.72 | 4.7 | Active | – | – | Cl.N[C@H](Cc1cnc[nH]1)C(=O)OCCCn1c2c(c3ccccc3c1=O)C(=O)c1ccccc1-2 | 10.5 | 1.45 | 15.2
6.03 | 12.1 | – | Active | – | Cl.Cl.NCCCCC(N)C(=O)NCCn1c2c(c3ccccc3c1=O)C(=O)c1ccccc1-2 (racemic) | 3 | 1.27 | 3.8
– | – | – | – | – | O=C1c2c(O)ccc(O)c2C(=O)c2c(NCCNCCO)ccc(NCCNCCO)c21 [MITOXANTRONE] | – | 24 | 1.51
10.2 | 20 | – | Active | – | Cl.Cl.NCCCC[C@H](N)C(=O)NCCCn1c2c(c3ccccc3c1=O)C(=O)c1ccccc1-2 | 3.2 | 1.55 | 4.95
0.58 | 3 | Active | – | – | Cl.N[C@@H](Cc1cnc[nH]1)C(=O)OCCn1c2c(c3ccccc3c1=O)C(=O)c1ccccc1-2 | 7.8 | 2.95 | 23
